Measurements reported in ChEMBL document CHEMBL4043093, “2-Oxo-3, 4-dihydropyrimido[4, 5-d]pyrimidinyl derivatives as new irreversible pan fibroblast growth factor receptor (FGFR) inhibitors” (Eur J Med Chem, 2017).

Columns and labels:
[1] = Antiproliferative activity against human FGFR2-amplified SUM52 cells after 5 days by SRB assay; conditions: SUM52, 120 h
[2] = test system: Tyrosine-protein kinase ABL1 (Homo sapiens), P00519 [M351T]; assay: Inhibition of human phosphorylated ABL1 M351T mutant (S229 to K512 residues) expressed in HEK293 cells assessed as residual activity at 1000 nM after 30 mins by Kinomescan method relative to control; assay type: cell-based
Outline: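 Single-point screen at a fixed 1 µM, run within a 456-kinase DiscoveRx KINOMEscan panel. Each kinase's read-out is Percent Control, i.e. signal relative to a control without compound. Hits were scored by a Percent Control < 35 cut-off, and an S(35) selectivity score was calculated across the non-mutant kinases.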

[3] = molecular target: Tyrosine-protein kinase TXK (Homo sapiens) (UniProt P42681); assay: Inhibition of wild-type human partial length TXK (L238 to W527 residues) expressed in Escherichia coli BL21 assessed as residual activity at 1000 nM after 30 mins by Kinomescan method relative to control
Chain of Tyrosine-protein kinase TXK (Homo sapiens) (P42681 whole entry, the tested form may be a part, canonical isoform): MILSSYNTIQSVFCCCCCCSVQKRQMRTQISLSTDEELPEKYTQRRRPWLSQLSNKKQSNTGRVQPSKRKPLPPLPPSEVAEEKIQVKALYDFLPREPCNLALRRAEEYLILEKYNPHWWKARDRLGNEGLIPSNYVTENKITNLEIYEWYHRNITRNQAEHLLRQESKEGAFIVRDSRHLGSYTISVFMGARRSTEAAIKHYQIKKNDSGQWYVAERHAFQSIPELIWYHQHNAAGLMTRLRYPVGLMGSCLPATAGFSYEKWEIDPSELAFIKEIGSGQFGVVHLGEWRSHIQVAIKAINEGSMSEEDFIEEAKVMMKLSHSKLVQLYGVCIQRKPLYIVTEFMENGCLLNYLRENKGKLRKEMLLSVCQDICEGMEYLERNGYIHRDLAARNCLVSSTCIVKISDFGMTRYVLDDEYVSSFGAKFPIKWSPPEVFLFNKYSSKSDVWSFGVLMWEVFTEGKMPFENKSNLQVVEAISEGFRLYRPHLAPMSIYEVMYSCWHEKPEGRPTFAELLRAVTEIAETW

[4] = molecular target: Casein kinase I isoform alpha (Homo sapiens) (UniProt P48729); assay: Inhibition of wild-type human partial length CSNK1A1 (M1 to L450 residues) expressed in HEK293 cells assessed as residual activity at 1000 nM after 30 mins by Kinomescan method relative to control; assay type: cell-based
Chain of Casein kinase I isoform alpha (Homo sapiens) (P48729 2-337 limits assumed): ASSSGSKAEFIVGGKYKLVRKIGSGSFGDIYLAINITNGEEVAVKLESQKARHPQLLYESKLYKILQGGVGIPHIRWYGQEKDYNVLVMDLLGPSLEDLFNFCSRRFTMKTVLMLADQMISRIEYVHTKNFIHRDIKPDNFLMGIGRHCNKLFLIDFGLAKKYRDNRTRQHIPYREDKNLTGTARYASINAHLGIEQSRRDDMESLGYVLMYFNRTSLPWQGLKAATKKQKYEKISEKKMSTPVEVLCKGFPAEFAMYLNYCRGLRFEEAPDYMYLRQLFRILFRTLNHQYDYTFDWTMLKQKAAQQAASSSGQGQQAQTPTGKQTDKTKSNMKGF

[5] = molecular target: Ephrin type-A receptor 7 (Homo sapiens) (UniProt Q15375); assay: Inhibition of wild-type human partial length EPHA7 (Y608 to S912 residues) expressed in Escherichia coli BL21 assessed as residual activity at 1000 nM after 30 mins by Kinomescan method relative to control
Chain of Ephrin type-A receptor 7 (Homo sapiens) (Q15375 28-998 limits assumed): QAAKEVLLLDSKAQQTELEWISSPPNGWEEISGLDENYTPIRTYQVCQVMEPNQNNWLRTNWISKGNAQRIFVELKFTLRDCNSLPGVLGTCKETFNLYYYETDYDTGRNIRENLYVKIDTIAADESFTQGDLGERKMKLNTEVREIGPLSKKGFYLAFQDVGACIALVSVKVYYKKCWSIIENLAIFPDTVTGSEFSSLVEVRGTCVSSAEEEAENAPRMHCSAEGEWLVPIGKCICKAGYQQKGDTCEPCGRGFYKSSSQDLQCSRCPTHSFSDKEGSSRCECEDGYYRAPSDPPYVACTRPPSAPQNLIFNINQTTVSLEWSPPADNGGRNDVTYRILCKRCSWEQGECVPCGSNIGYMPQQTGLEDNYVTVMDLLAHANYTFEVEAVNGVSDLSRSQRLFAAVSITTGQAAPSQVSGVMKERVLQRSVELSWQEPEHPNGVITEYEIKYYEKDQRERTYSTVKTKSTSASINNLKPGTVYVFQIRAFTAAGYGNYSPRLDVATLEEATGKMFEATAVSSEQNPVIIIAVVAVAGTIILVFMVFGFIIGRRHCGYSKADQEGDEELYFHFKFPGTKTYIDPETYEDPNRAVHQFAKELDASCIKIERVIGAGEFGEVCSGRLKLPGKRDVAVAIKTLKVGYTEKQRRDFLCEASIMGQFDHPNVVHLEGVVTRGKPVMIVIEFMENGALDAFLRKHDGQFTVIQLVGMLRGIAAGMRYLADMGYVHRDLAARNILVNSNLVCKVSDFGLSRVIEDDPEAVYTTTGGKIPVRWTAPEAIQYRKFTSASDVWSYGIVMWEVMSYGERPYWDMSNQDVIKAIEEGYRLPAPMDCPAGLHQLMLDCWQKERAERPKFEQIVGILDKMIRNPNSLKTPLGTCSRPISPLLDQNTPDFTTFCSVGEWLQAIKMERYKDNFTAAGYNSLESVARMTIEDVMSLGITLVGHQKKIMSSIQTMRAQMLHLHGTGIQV

## COc1cc(OC)c(Cl)c(N2Cc3cnc(Nc4ccc(F)cc4)nc3N(C3CCN(C(=O)/C=C/CN(C)C)CC3)C2=O)c1Cl
[1]
  IC50: 0.77 nM
[2]
  Activity: 47%
[3]
  Activity: 99%
[4]
  Activity: 100%
[5]
  Activity: 99%
